What was measured:
Assay type in all cases: cell-based
[1] = biological target: T1, Nucleotide-binding oligomerization domain-containing protein 1 (Homo sapiens) (UniProt Q9Y239); assay: Antagonist activity at human NOD1 expressed in HEK-Blue cells assessed as inhibition of C12-iE-DAP-stimulated cell activation at 10 uM preincubated for 3 hrs followed by C12-iE-DAP addition measured after 20 hrs by SEAP reporter gene assay
T1 sequence (whole entry): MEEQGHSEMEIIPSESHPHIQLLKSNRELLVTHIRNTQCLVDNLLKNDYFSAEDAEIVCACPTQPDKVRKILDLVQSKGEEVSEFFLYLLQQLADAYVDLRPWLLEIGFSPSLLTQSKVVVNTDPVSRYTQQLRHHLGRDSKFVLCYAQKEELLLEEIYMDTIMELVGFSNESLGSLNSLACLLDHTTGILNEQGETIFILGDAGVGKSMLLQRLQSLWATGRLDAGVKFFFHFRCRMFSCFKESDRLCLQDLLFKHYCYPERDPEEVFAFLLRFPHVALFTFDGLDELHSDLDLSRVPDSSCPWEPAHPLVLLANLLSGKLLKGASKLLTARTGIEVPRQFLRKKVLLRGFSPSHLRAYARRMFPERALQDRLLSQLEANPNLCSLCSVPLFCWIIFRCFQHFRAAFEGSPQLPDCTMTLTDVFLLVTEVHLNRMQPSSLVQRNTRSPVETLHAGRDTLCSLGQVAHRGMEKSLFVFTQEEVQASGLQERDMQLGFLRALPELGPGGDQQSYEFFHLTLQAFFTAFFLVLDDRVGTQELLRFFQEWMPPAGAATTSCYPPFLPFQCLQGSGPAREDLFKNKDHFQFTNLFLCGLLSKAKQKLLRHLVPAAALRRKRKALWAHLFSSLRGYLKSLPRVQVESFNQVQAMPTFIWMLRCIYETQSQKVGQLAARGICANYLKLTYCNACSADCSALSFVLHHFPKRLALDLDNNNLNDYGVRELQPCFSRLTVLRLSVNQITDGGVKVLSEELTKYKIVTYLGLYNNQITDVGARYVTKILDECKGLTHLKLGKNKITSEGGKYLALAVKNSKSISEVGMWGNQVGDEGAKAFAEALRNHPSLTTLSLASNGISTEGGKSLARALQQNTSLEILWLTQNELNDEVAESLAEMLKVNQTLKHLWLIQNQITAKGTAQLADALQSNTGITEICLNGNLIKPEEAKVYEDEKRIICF
Outline: (§1)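 HEK-Blue hNOD1 or hNOD2 cells preincubated with compound 3 h, then stimulated 20 h with C12-iE-DAP 50 ng/mL (NOD1) or MDP 100 ng/mL (NOD2); SEAP in supernatant quantified. Primary screen at 10 μM, hits repeated in triplicate; IC50 from dose-response, mean ± SD (n = 3), only for compounds reaching ≥50% inhibition at the screening concentration.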

[2] = biological target: T1, Nucleotide-binding oligomerization domain-containing protein 1 (Homo sapiens); assay: Antagonist activity at human NOD1 expressed in HEK-blue cells assessed as inhibition of C12-iE-DAP-stimulated cell activation at 5 uM preincubated for 3 hrs followed by C12-iE-DAP addition measured after 20 hrs by SEAP reporter gene assay
[3] = biological target: T2, Nucleotide-binding oligomerization domain-containing protein 1 (Homo sapiens, UniProt Q9Y239); assay: Antagonist activity at human NOD1 expressed in HEK-blue cells assessed as inhibition of C12-iE-DAP-stimulated cell activation preincubated for 3 hrs followed by C12-iE-DAP addition measured after 20 hrs by SEAP reporter gene assay; outline: as §1
T2 sequence (Q9Y239 whole entry): T1 sequence (whole entry)

[4] = biological target: T3, Nucleotide-binding oligomerization domain-containing protein 2 (Homo sapiens, UniProt Q9HC29); assay: Antagonist activity at human NOD2 expressed in HEK-Blue cells assessed as inhibition of MDP-stimulated cell activation at 10 uM preincubated for 3 hrs followed by MDP addition measured after 20 hrs by SEAP reporter gene assay; outline: as §1
T3 sequence (Q9HC29 whole entry, the tested form may be a part): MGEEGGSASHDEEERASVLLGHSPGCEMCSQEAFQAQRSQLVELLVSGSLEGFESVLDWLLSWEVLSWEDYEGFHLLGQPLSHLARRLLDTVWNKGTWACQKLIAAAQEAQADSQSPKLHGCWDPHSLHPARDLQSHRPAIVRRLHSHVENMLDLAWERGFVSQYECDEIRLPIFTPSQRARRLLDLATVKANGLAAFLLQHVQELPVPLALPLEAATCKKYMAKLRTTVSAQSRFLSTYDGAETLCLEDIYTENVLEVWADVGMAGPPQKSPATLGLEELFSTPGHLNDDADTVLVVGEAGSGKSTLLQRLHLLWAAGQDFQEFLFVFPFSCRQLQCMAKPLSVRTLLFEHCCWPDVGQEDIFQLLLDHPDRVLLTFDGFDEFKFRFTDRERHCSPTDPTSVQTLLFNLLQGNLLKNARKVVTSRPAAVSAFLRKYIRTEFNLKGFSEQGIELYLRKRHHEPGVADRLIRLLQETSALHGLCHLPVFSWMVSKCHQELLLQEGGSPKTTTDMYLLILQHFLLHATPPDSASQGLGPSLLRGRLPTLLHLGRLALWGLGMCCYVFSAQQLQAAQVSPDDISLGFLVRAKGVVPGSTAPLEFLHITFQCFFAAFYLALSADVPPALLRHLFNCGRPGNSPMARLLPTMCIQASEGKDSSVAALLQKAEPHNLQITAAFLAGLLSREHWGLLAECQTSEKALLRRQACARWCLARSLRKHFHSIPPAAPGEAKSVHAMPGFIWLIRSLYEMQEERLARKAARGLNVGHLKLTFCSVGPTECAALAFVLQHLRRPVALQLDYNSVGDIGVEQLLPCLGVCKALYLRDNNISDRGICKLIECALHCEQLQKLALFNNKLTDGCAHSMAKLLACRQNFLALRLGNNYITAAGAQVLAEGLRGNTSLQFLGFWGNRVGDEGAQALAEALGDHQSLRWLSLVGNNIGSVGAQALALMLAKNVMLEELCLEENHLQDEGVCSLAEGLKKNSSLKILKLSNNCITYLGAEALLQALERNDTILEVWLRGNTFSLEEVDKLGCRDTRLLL

[5] = biological target: T3, Nucleotide-binding oligomerization domain-containing protein 2; assay: Antagonist activity at human NOD2 expressed in HEK-Blue cells assessed as inhibition of MDP-stimulated cell activation at 5 uM preincubated for 3 hrs followed by MDP addition measured after 20 hrs by SEAP reporter gene assay
[6] = biological target: T3, Nucleotide-binding oligomerization domain-containing protein 2; assay: Antagonist activity at human NOD2 expressed in HEK-Blue cells assessed as inhibition of MDP-stimulated cell activation preincubated for 3 hrs followed by MDP addition measured after 20 hrs by SEAP reporter gene assay; outline: as §1

| SMILES | inhibition [1] | inhibition [2] | IC50 [3] | inhibition [4] | inhibition [5] | IC50 [6] |
| --- | --- | --- | --- | --- | --- | --- |
| CCCNC(=O)CC[C@H]1NC(=O)c2cc(Oc3cccc(N(C)C)c3)c(NC(=O)COCc3ccc(F)cc3)cc2NC1=O | 80.1% | 68% | 2810 nM | 48.8% | 30.8% |  |
| COC(=O)CC[C@H]1NC(=O)c2cc(Oc3cccc(N(C)C)c3)c(NC(=O)COCc3ccc4ccccc4c3)cc2NC1=O |  | 77.7% | 1610 nM |  | 70.9% | 1580 nM |
| CN(C)c1cccc(Oc2cc3c(cc2NC(=O)COCc2ccc(Cl)cc2)NC(=O)[C@@H](CCC(=O)N2CCCCC2)NC3=O)c1 | 85.2% | 82.9% | 1060 nM | 96.7% | 91.2% | 900 nM |
| COC(=O)CC[C@H]1NC(=O)c2cc(Oc3cccc(N(C)C)c3)c(NC(=O)COCc3cccc(Cl)c3)cc2NC1=O | 81.8% | 76.7% | 1290 nM | 84.1% | 71.5% | 2080 nM |
| COC(=O)CC[C@H]1NC(=O)c2cc(Oc3cccc(N(C)C)c3)c(NC(=O)COCc3ccc(OC)cc3)cc2NC1=O | 21.6% | 8.57% |  | 56.5% | 34.1% | 9510 nM |
| CN(C)c1cccc(Oc2cc3c(cc2NC(=O)COCc2ccccc2)NC(=O)[C@@H](CCC(=O)NC(C)(C)C)NC3=O)c1 | 87.6% | 80.3% | 1110 nM | 92.1% | 80.3% | 2270 nM |
| COC(=O)CC[C@H]1NC(=O)c2cc(Oc3cccc(N(C)C)c3)c(NC(=O)COCc3ccc(C#N)cc3)cc2NC1=O | 59.6% | 65.4% | 3990 nM | 67.9% | 72.8% | 2510 nM |
| CN(C)C(=O)CC[C@H]1NC(=O)c2cc(Oc3cccc(N(C)C)c3)c(NC(=O)COCc3ccccc3)cc2NC1=O | 68% | 43.1% | 4950 nM | 35.5% | 31% |  |
| COC(=O)CC[C@H]1NC(=O)c2cc(Oc3cc(Cl)cc(N(C)C)c3)c(NC(=O)COCc3ccccc3)cc2NC1=O | 4.89% | 47.1% |  | 56.5% | 54.9% | 5050 nM |
| COC(=O)CC[C@H]1NC(=O)c2cc(Oc3cccc(N(C)C)c3)c(NC(=O)COCc3ccc(F)cc3)cc2NC1=O | 46.4% | 73.7% | 2360 nM | 71.4% | 63.1% | 3100 nM |
| CCCNC(=O)CC[C@H]1NC(=O)c2cc(Oc3cccc(N(C)C)c3)c(NC(=O)COCc3ccc(Br)cc3)cc2NC1=O | 50.5% | 50.2% |  | 31% | 40.3% |  |
| COC(=O)CC[C@H]1NC(=O)c2cc(Oc3cccc(N(C)C)c3)c(NC(=O)COCc3ccc(F)c(F)c3)cc2NC1=O | 89% | 83.7% | 1160 nM | 91.2% | 83.5% | 1700 nM |
| COC(=O)CC[C@H]1NC(=O)c2cc(Oc3cccc(N(C)C)c3)c(NC(=O)COCc3cccc(Br)c3)cc2NC1=O | 89.6% | 82.9% | 1330 nM | 86.7% | 65.9% | 2280 nM |
| CCCCCCCCCCCCNC(=O)CC[C@H]1NC(=O)c2cc(Oc3cccc(N(C)C)c3)c(NC(=O)COCc3ccccc3)cc2NC1=O | 48.2% | 37.1% |  | 23.1% | 29.1% |  |
| CCCCN(CCCC)C(=O)CC[C@H]1NC(=O)c2cc(Oc3cccc(N(C)C)c3)c(NC(=O)COCc3ccccc3)cc2NC1=O | 82% | 81.8% | 1300 nM | 88.6% | 85% | 1320 nM |
| COC(=O)CC[C@@H]1NC(=O)c2cc(Oc3cccc(N(C)C)c3)c(NC(=O)COCc3ccc(C(F)(F)F)cc3)cc2NC1=O |  | 89.6% | 580 nM |  | 87.8% | 590 nM |
| COC(=O)CC[C@H]1NC(=O)c2cc(Oc3cc(N(C)C)cc(Cl)c3Cl)c(NC(=O)COCc3ccccc3)cc2NC1=O | 1.4% | -5.19% |  | 6.85% | 9.23% |  |
| C[C@@H]1NC(=O)c2cc(Oc3cccc(N(C)C)c3)c(NC(=O)COCc3ccc(C(F)(F)F)cc3)cc2NC1=O |  | 73.8% | 1930 nM |  | 64.5% | 940 nM |
| COC(=O)CC[C@H]1NC(=O)c2cc(Oc3cccc(N4CCCC4)c3)c(NC(=O)COCc3ccc(Cl)cc3)cc2NC1=O | 86.6% | 80.9% | 1390 nM | 94% | 86% | 1500 nM |
| CCCCNC(=O)CC[C@H]1NC(=O)c2cc(Oc3cccc(N(C)C)c3)c(NC(=O)COCc3ccccc3)cc2NC1=O | 86% | 81.8% | 1290 nM | 71.6% | 60.5% | 2880 nM |
| COC(=O)CC[C@H]1NC(=O)c2cc(Oc3cc(N(C)C)c(Cl)c(Cl)c3Cl)c(NC(=O)COCc3ccccc3)cc2NC1=O | 11.1% | 16.2% |  | 17.4% | 11.1% |  |
| COC(=O)CC[C@H]1NC(=O)c2cc(Oc3cccc(N(C)C)c3)c(NC(=O)COCc3ccc(Cl)cc3)cc2NC1=O | 90.6% | 90.7% | 610 nM | 90.7% | 86.3% | 1240 nM |
| COC(=O)CC[C@H]1NC(=O)c2cc(Oc3cccc(N(C)C)c3)c(NC(=O)COCc3ccc(C(C)(C)C)cc3)cc2NC1=O | 73.3% | 67.7% | 1960 nM | 75.7% | 75.2% | 2390 nM |
| COC(=O)CC[C@H]1NC(=O)c2cc(Oc3cc(Cl)c(Cl)c(N(C)C)c3Cl)c(NC(=O)COCc3ccccc3)cc2NC1=O | 65.3% | 79.8% | 1330 nM | 34% | 55.9% | 3780 nM |
| COC(=O)CC[C@H]1NC(=O)c2cc(Oc3cccc(N(C)C)c3Cl)c(NC(=O)COCc3ccccc3)cc2NC1=O | 44.2% | 55.8% |  | 46% | 44.6% |  |
| CN(C)c1cccc(Oc2cc3c(cc2NC(=O)COCc2ccccc2)NC(=O)[C@@H](CCC(=O)N2CCCCC2)NC3=O)c1 | 86.7% | 82.8% | 1110 nM | 80.6% | 63.3% | 2990 nM |
| COC(=O)CC[C@H]1NC(=O)c2cc(Oc3cccc(N(C)C)c3)c(NC(=O)COCc3ccc(F)cc3Cl)cc2NC1=O | 38.6% | 20.1% |  | 13.5% | 12.8% |  |
| CCCNC(=O)CC[C@H]1NC(=O)c2cc(Oc3cccc(N(C)C)c3)c(NC(=O)COCc3ccc(Cl)cc3)cc2NC1=O | 47.6% | 52.9% |  | 44.6% | 37.6% |  |
| CCCCCCCCCCCCCCCCNC(=O)CC[C@H]1NC(=O)c2cc(Oc3cccc(N(C)C)c3)c(NC(=O)COCc3ccccc3)cc2NC1=O | 27.5% | 10.6% |  | -7.1% | -4.77% |  |
| COC(=O)CC[C@H]1NC(=O)c2cc(Oc3cc(N(C)C)ccc3Cl)c(NC(=O)COCc3ccccc3)cc2NC1=O | 29.3% | 24.8% |  | 7.26% | 11% |  |

From ChEMBL document CHEMBL4014339, “Discovery of 1,4-Benzodiazepine-2,5-dione (BZD) Derivatives as Dual Nucleotide Binding Oligomerization Domain Containing 1/2 (NOD1/NOD2) Antagonists Sensitizing Paclitaxel (PTX) To Suppress Lewis Lung Carcinoma (LLC) Growth in Vivo” (J Med Chem, 2017)
